Experimental data published in ChEMBL document CHEMBL1128326, “N-acylated alpha-amino acids as novel oral delivery agents for proteins” (1995).

What was measured:
Rattus norvegicus [1] = assay: The compound was tested for oral delivery of interferon-alpha in rats.(compound dose=800 mg/kg; inf-alpha dose= 1 mg/kg)
Rattus norvegicus [2] = assay: The compound was tested for oral delivery of calcitonin, activity is measured as reduction in serum calcium levels at 400 mg/kg and dose of calcitotin is 10 ug/kg; format: functional
Outline: (§1)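 Male Sprague-Dawley rats (125–150 g; groups of 6–7) were anesthetized with ketamine 44 mg/kg plus thiazine 0.5 mg/kg. They were given an aqueous pH 7.2 solution of compound with salmon calcitonin (400 mg/kg and 10 μg/kg) by oral gavage at 2 mL/kg. Control groups received calcitonin alone or compound alone. Tail-artery blood was sampled serially, and serum calcium was measured with a kit; results are % decrease, mean ± SE.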

Rattus norvegicus [3] = organism: Rattus norvegicus; assay: The compound was tested for oral delivery of calcitonin, activity is measured as reduction in serum calcium levels.; format: functional; parameters: unit not given beside the values
Outline: as §1

[4] = molecular target: Serine protease 1 (Homo sapiens) (UniProt P07477); assay: The compound was tested for inhibitory activity against trypsin at 10 mg/mL
Sequence of Serine protease 1 (Homo sapiens) (P07477 whole entry): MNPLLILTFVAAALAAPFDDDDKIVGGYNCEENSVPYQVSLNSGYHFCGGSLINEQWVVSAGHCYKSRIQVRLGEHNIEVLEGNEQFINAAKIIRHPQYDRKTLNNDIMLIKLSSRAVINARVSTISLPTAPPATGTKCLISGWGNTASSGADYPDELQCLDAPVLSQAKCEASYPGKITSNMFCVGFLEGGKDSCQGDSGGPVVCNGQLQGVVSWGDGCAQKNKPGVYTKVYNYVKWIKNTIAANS
Outline: (§2)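 Trypsin activity was taken from USP pancreatin at 1 mg/mL final, in 50 mM potassium phosphate pH 7.6 at 37 °C. Test compound was preincubated with enzyme for 10 min. The reaction was started with N-benzoyl-L-arginine p-nitroanilide (300 μM final), and p-nitroaniline formation was followed at 400 nm over 12 min. Percent inhibition was calculated at 12 min from reaction rates versus compound-free controls.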

Rattus norvegicus [5] = organism: Rattus norvegicus; assay: The compound was tested for oral delivery of interferon-alpha in rats.
Rattus norvegicus [6] = assay: The compound was tested for oral delivery of interferon-alpha in rats.(compound dose=400 mg/kg; inf-alpha dose= 250 ug/kg)
Rattus norvegicus [7] = assay: The compound was tested for oral delivery of interferon-alpha in rats.(compound dose=400 mg/kg; inf-alpha dose= 500 ug/kg)
[8] = molecular target: Serine protease 1 (Homo sapiens) (UniProt P07477); assay: The compound was tested for inhibitory activity against trypsin, activity is expressed as %inhibition.; conditions: concentration not given here
Outline: as §2

Row | Structure (SMILES) | Amount delivered (Rattus norvegicus [1]) [pg/mL] | Ca2+ reduction (Rattus norvegicus [2]) | other results
1 | O=C(CC1CCCCC1)N[C@H](C(=O)O)c1ccccc1 | 6401 | – | –
2 | O=C(N[C@@H](Cc1ccccc1)C(=O)O)C1CCCCC1 | 611 | – | –
3 | CC(C)C[C@H](NC(=O)c1ccccc1)C(=O)O | – | -12.9 | –
4 | N=C(N)NCCC[C@H](NC(=O)C1CCCCC1)C(=O)O | 2107 | – | –
5 | CCC(C)[C@H](NC(=O)C1CCCCC1)C(=O)O (stereo partly drawn) | 340 | – | –
6 | COc1cccc(C(=O)N[C@@H](CC(C)C)C(=O)O)c1 | – | – | Ca2+ reduction (Rattus norvegicus [3]): -7.9
7 | CC(C)C[C@H](NC(=O)C1CCCCC1)C(=O)O | – | -21.82 | inhibition [4]: 39%
8 | CC(C)C[C@H](NC(=O)c1ccc([N+](=O)[O-])cc1)C(=O)O | – | -11.8 | –
9 | NC(=O)NCCC[C@H](NC(=O)C1CCCCC1)C(=O)O | 1922 | – | –
10 | CC(C)C[C@H](NC(=O)C1CCCCC1)C(=O)O.N=C(N)NCCC[C@H](NC(=O)C1CCCCC1)C(=O)O.O=C(N[C@@H](Cc1ccc(O)cc1)C(=O)O)C1CCCCC1 | – | -33.9 | –
11 | CC(C)C[C@H](NC(=O)C1CC1)C(=O)O | – | – | Ca2+ reduction (Rattus norvegicus [3]): -3.87
12 | CC(C)C[C@H](NC(=O)C1CCCCC1C)C(=O)O (stereo partly drawn) | – | -18.27 | –
13 | O=C(CCC1CCCCC1)N[C@H](C(=O)O)c1ccccc1 | 3026 | – | –
14 | CC(C)C[C@H](NC(=O)CCC1CCCCC1)C(=O)O | – | -14.97 | –
15 | CC(C)C[C@H](NC(=O)C1CCCC(C)C1)C(=O)O (stereo partly drawn) | – | -13.69 | –
16 | CC(C)C[C@@H](NC(=O)C1CCCCC1)C(=O)O | – | -18.32 | –
17 | O=C(N[C@H](C(=O)O)c1ccccc1)c1ccccc1 | 8427 | – | –
18 | CC(C)C[C@H](NC(=O)C1CCCC1)C(=O)O | – | – | Ca2+ reduction (Rattus norvegicus [3]): -6.28
19 | NCCCC[C@H](NC(=O)C1CCCCC1)C(=O)O | 3340 | – | –
20 | O=C(N[C@H](C(=O)O)c1ccccc1)C1CCCCCC1 | 4066 | – | –
21 | O=C(N[C@@H](Cc1ccc(O)cc1)C(=O)O)C1CCCCC1 | 3422 | – | –
22 | CC(C)C[C@H](NC(=O)C1CCCCCC1)C(=O)O | – | -19.76 | –
23 | CC(C)C[C@H](NC(=O)C1CCC(C)CC1)C(=O)O (stereo partly drawn) | – | -15.52 | –
24 | CC(C)C[C@H](NC(=O)C1CCCCC1C(=O)O)C(=O)O (stereo partly drawn) | – | – | Ca2+ reduction (Rattus norvegicus [3]): -10.47
25 | O=C(N[C@H](C(=O)O)c1ccccc1)c1ccccc1O | 757 | – | –
26 | CC(C)C[C@H](NC(=O)c1ccccc1[N+](=O)[O-])C(=O)O | – | -6.61 | –
27 | CC(C)C[C@H](NC(=O)c1cccc([N+](=O)[O-])c1)C(=O)O | – | -14.5 | –
28 | O=C(N[C@H](C(=O)O)c1ccccc1)C1CCCC1 | 4707 | – | –
29 | O=C(N[C@H](C(=O)O)c1ccccc1)C1CCCCC1 | – | – | Amount delivered (Rattus norvegicus [5]): 3808 pg/mL; Amount delivered (Rattus norvegicus [6]): 434 pg/mL; Amount delivered (Rattus norvegicus [7]): 2598 pg/mL; inhibition [8]: 44%
